# Assay results from ChEMBL document CHEMBL1149311, “Synthesis and antitumor activity of methyltriazene prodrugs simultaneously releasing DNA-methylating agents and the antiresistance drug O(6)-benzylguanine” (J Med Chem, 2004).
# Assays:
# HL-60 = experiment: Antitumor activity against human HL60 cells; type: functional
# Summary of the method: (§1)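 Tested in the NCI in vitro disease-oriented human tumor cell screen. The endpoints are IC50 (molar concentration giving 50% growth inhibition), TGI (total growth inhibition) and LC50 (50% net cell death). The maximal concentration tested was 100 μM. Subpanel values are means of several individual cell lines.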
# K562 = experiment: Antitumor activity against human K562 cells; type: functional; summary of the method: as §1
# RPMI-8226 = experiment: Antitumor activity against human RPMI8226 cells; type: functional; summary of the method: as §1
# A549 = experiment: Antitumor activity against human A549 cells; type: functional; summary of the method: as §1
# EKVX = experiment: Antitumor activity against human EKVX cells; type: functional; summary of the method: as §1
# HOP-62 = experiment: Antitumor activity against human HOP62 cells; type: functional; summary of the method: as §1
# NCI-H23 = experiment: Antitumor activity against human NCI-H23 cells; type: functional; summary of the method: as §1
# NCI-H322M = experiment: Antitumor activity against human NCI-H322M cells; type: functional; summary of the method: as §1
# NCI-H460 = experiment: Antitumor activity against human NCI-H460 cells; type: functional; summary of the method: as §1
# COLO 205 = experiment: Antitumor activity against human COLO 205 cells; type: functional; summary of the method: as §1
# HCT-116 = experiment: Antitumor activity against human HCT116 cells; type: functional; summary of the method: as §1
# HCT-15 = experiment: Antitumor activity against human HCT15 cells; type: functional; summary of the method: as §1
# KM12 = experiment: Antitumor activity against human KM12 cells; type: functional; summary of the method: as §1
# SW-620 = experiment: Antitumor activity against human SW620 cells; type: functional
# Summary of the method: (§2)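 NCI in vitro disease-oriented tumour cell line screen. Read-outs are IC50 (molar concentration giving 50% growth inhibition), TGI (molar concentration giving total inhibition of net growth) and LC50 (molar concentration giving 50% net cell death). The maximal concentration tested was 100 μM.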
# SF-268 = experiment: Antitumor activity against human SF268 cells; type: functional; summary of the method: as §1
# SF-295 = experiment: Antitumor activity against human SF295 cells; type: functional; summary of the method: as §1
# SNB-19 = experiment: Antitumor activity against human SNB19 cells; type: functional; summary of the method: as §1
# SNB-75 = experiment: Antitumor activity against human SNB75 cells; type: functional; summary of the method: as §2
# [1] = Antitumor activity against human LOX IMV1 cells; type: functional, cell-based; summary of the method: as §1
# M14 = experiment: Antitumor activity against human M14 cells; type: functional; summary of the method: as §1
# SK-MEL-2 = experiment: Antitumor activity against human SK-MEL-2 cells; type: functional; summary of the method: as §1
# SK-MEL-5 = experiment: Antitumor activity against human SK-MEL-5 cells; type: functional; summary of the method: as §1
# IGROV-1 = experiment: Antitumor activity against human IGROV1 cells; type: functional; summary of the method: as §1
# OVCAR-3 = experiment: Antitumor activity against human OVCAR-3 cells; type: functional; summary of the method: as §1
# OVCAR-8 = experiment: Antitumor activity against human OVCAR8 cells; type: functional; summary of the method: as §1
# 786-0 = experiment: Antitumor activity against human 786-0 cells; type: functional; summary of the method: as §1
# CAKI-1 = experiment: Antitumor activity against human CAKI1 cells; type: functional; summary of the method: as §1
# UO-31 = experiment: Antitumor activity against human UO31 cells; type: functional; summary of the method: as §2
# DU-145 = experiment: Antitumor activity against human DU145 cells; type: functional; summary of the method: as §1
# MCF7 = experiment: Antitumor activity against human MCF7 cells; type: functional; summary of the method: as §1
# MDA-MB-231 = experiment: Antitumor activity against human MDA-MB-231 cells; type: functional; summary of the method: as §1
# Hs-578T = experiment: Antitumor activity against human HS578T cells; type: functional; conditions: Homo sapiens, Hs-578T; summary of the method: as §1
# MDA-MB-435 = experiment: Antitumor activity against human MDA-MB-435 cells; type: functional; summary of the method: as §1
# BT-549 = experiment: Antitumor activity against human BT549 cells; type: functional; summary of the method: as §1
# T47D = experiment: Antitumor activity against human T47D cells; type: functional; summary of the method: as §2
# [2] = Half life of hydrolysis in deuterated phosphate buffer at pD 7.8; conditions: deuterated phosphate buffer, pH 7.8
# NCI [3] = experiment: Antitumor activity against human NCI leukemia cell line panel; type: functional, cell-based; summary of the method: as §1
# NCI [4] = experiment: Antitumor activity against human NCI colon cancer cell line panel; type: functional, cell-based; summary of the method: as §1
# NCI [5] = experiment: Antitumor activity against NCI human melanoma cell line panel; type: functional, cell-based; summary of the method: as §1
# HOP-92 = experiment: Antitumor activity against human HOP92 cells; type: functional; summary of the method: as §1
# OVCAR-5 = experiment: Antitumor activity against human OVCAR5 cells; type: functional; summary of the method: as §1
# [6] = read-out: Log LC50 (the source's name) (converted)
# [7] = read-out: LC50 (the source's name)
structure (smiles),measurement,setting,value
CN(/N=N/c1nc(OCc2ccccc2)c2nc[nH]c2n1)C(=O)Oc1ccc([N+](=O)[O-])cc1,GI50,HL-60,12 µM
same,CC50,HL-60; [6],> 50.1 µM
same,TGI,HL-60; read-out: Log TGI (converted),> 50.1 µM
same,GI50,K562,12 µM
same,CC50,K562; [6],> 50.1 µM
same,TGI,K562; read-out: Log TGI (converted),> 50.1 µM
same,GI50,RPMI-8226,9.12 µM
same,CC50,RPMI-8226; [6],> 50.1 µM
same,TGI,RPMI-8226; read-out: Log TGI (converted),> 50.1 µM
same,GI50,A549,12 µM
same,CC50,A549; [6],50.1 µM
same,TGI,A549; read-out: Log TGI (converted),31.6 µM
same,GI50,EKVX,11.5 µM
same,CC50,EKVX; [6],> 50.1 µM
same,TGI,EKVX; read-out: Log TGI (converted),36.3 µM
same,GI50,HOP-62,28.8 µM
same,LC50,HOP-62,> 50.1 µM
same,TGI,HOP-62; read-out: Log TGI (converted),> 50.1 µM
same,GI50,NCI-H23,8.51 µM
same,LC50 (50% net cell kill),NCI-H23,32.4 µM
same,TGI,NCI-H23; read-out: Log TGI (converted),16.2 µM
same,GI50,NCI-H322M,9.33 µM
same,CC50,NCI-H322M; [6],45.7 µM
same,TGI,NCI-H322M; read-out: Log TGI (converted),20.9 µM
same,GI50,NCI-H460,6.76 µM
same,CC50,NCI-H460; [6],> 50.1 µM
same,TGI,NCI-H460; read-out: Log TGI (converted),31.6 µM
same,GI50,COLO 205,10.2 µM
same,CC50,COLO 205; [6],> 50.1 µM
same,TGI,COLO 205; read-out: Log TGI (converted),29.5 µM
same,GI50,HCT-116,8.71 µM
same,CC50,HCT-116; [6],29.5 µM
same,TGI,HCT-116; read-out: Log TGI (converted),15.8 µM
same,GI50,HCT-15,8.91 µM
same,CC50,HCT-15; [6],44.7 µM
same,TGI,HCT-15; read-out: Log TGI (converted),20 µM
same,GI50,KM12,8.51 µM
same,CC50,KM12; [6],41.7 µM
same,TGI,KM12; read-out: Log TGI (converted),18.6 µM
same,GI50,SW-620,9.12 µM
same,CC50,SW-620; [6],> 50.1 µM
same,TGI,SW-620; read-out: Log TGI (converted),26.3 µM
same,GI50,SF-268,9.33 µM
same,CC50,SF-268; [6],> 50.1 µM
same,TGI,SF-268; read-out: Log TGI (converted),29.5 µM
same,GI50,SF-295,11.2 µM
same,CC50,SF-295; [6],> 50.1 µM
same,TGI,SF-295; read-out: Log TGI (converted),33.9 µM
same,GI50,SNB-19,9.55 µM
same,LC50,SNB-19,> 50.1 µM
same,TGI,SNB-19; read-out: Log TGI (converted),28.2 µM
same,CC50,SNB-75; [6],> 50.1 µM
same,TGI,SNB-75; read-out: Log TGI (converted),> 50.1 µM
same,GI50,[1],1.15 µM
same,IC50,[1],1.1 µM
same,CC50,[1]; [7],27 µM
same,CC50,[1]; [6],26.9 µM
same,TGI,[1]; read-out: Log TGI (converted),10.7 µM
same,TGI,[1]; read-out: TGI,11 µM
same,GI50,M14,8.91 µM
same,CC50,M14; [6],38 µM
same,TGI,M14; read-out: Log TGI (converted),18.2 µM
same,GI50,SK-MEL-2,12 µM
same,CC50,SK-MEL-2; [6],> 50.1 µM
same,TGI,SK-MEL-2; read-out: Log TGI (converted),28.2 µM
same,GI50,SK-MEL-5,6.92 µM
same,CC50,SK-MEL-5; [6],38.9 µM
same,TGI,SK-MEL-5; read-out: Log TGI (converted),16.2 µM
same,GI50,IGROV-1,12.3 µM
same,CC50,IGROV-1; [6],> 50.1 µM
same,TGI,IGROV-1; read-out: Log TGI (converted),30.9 µM
same,GI50,OVCAR-3,9.55 µM
same,LC50,OVCAR-3,> 50.1 µM
same,TGI,OVCAR-3; read-out: Log TGI (converted),24.5 µM
same,GI50,OVCAR-8,9.77 µM
same,LC50 (concentration giving 50% net cell death),OVCAR-8,> 50.1 µM
same,TGI,OVCAR-8; read-out: Log TGI (converted),26.3 µM
same,GI50,786-0,8.71 µM
same,LC50 (concentration giving 50% net cell death),786-0,> 50.1 µM
same,TGI,786-0; read-out: Log TGI (converted),23.4 µM
same,GI50,CAKI-1,11 µM
same,CC50,CAKI-1; [6],> 50.1 µM
same,TGI,CAKI-1; read-out: Log TGI (converted),35.5 µM
same,GI50,UO-31,6.61 µM
same,CC50,UO-31; [6],29.5 µM
same,TGI,UO-31; read-out: Log TGI (converted),13.8 µM
same,GI50,DU-145,9.12 µM
same,CC50,DU-145; [6],42.7 µM
same,TGI,DU-145; read-out: Log TGI (converted),19.5 µM
same,GI50,MCF7,12.3 µM
same,CC50,MCF7; [6],> 50.1 µM
same,TGI,MCF7; read-out: Log TGI (converted),> 50.1 µM
same,GI50,MDA-MB-231,5.75 µM
same,CC50,MDA-MB-231; [6],> 50.1 µM
same,TGI,MDA-MB-231; read-out: Log TGI (converted),18.6 µM
same,GI50,Hs-578T,8.71 µM
same,CC50,Hs-578T; [6],> 50.1 µM
same,TGI,Hs-578T; read-out: Log TGI (converted),29.5 µM
same,GI50,MDA-MB-435,12.3 µM
same,CC50,MDA-MB-435; [6],> 50.1 µM
same,TGI,MDA-MB-435; read-out: Log TGI (converted),39.8 µM
same,GI50,BT-549,7.41 µM
same,CC50,BT-549; [6],> 50.1 µM
same,TGI,BT-549; read-out: Log TGI (converted),20.4 µM
same,GI50,T47D,14.1 µM
same,CC50,T47D; [6],> 50.1 µM
same,TGI,T47D; read-out: Log TGI (converted),32.4 µM
same,half-life,[2],23 min
same,IC50,NCI [3],14 µM
same,TGI,NCI [3],50 µM
same,CC50,NCI [3]; [7],50 µM
same,IC50,NCI [4],9 µM
same,TGI,NCI [4],21 µM
same,CC50,NCI [4]; [7],43 µM
same,IC50,NCI [5],8 µM
same,TGI,NCI [5],23 µM
same,CC50,NCI [5]; [7],40 µM
same,GI50,HOP-92,7.24 µM
same,CC50,HOP-92; [6],> 50.1 µM
same,TGI,HOP-92; read-out: Log TGI (converted),26.3 µM
same,GI50,OVCAR-5,11.5 µM
same,CC50,OVCAR-5; [6],> 50.1 µM
same,TGI,OVCAR-5; read-out: Log TGI (converted),> 50.1 µM
